# Screening results deposited in PubChem BioAssay by Johns Hopkins Ion Channel Center.
# RGS4 block: human RGS4 inhibition | P49798 | HEK293 M3R/RGS4 inducible, Fluo-4 calcium flux; hits give high values; triggered by carbachol at its EC20 | B-score at 10 µM | hit rate 0.45% among 310,000;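 active = B-score, a plate-corrected calcium signal, over three deviations above library mean, with baseline fluorescence within five deviations of library mean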;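 also: RGS4 expression induced by doxycycline in cells with stable M3 receptor; B-score is computed from the integrated fluorescence ratio over baseline after carbachol; higher B-score means a larger calcium signal and so more RGS4 inhibition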
# Target sequence (P49798 whole entry, looked up): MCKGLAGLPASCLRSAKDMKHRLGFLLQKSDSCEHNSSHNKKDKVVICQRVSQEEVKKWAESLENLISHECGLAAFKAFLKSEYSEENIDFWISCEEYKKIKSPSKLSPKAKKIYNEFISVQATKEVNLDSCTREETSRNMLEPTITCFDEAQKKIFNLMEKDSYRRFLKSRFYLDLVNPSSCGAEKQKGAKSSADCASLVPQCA
# MrgX1 allo act: human MrgX1 positive allosteric modulation, primary screen | hit rate 0.63% among 310,000 | Q96LB2 | MrgX1-HEK293, Fluo-4 calcium flux, FDSS; hits give high values | B-score at 10 µM;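 active = plate-corrected calcium response at least 3 library SD above typical, normal starting fluorescence, not activating the receptor alone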;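 also: compound read alongside a low EC10 to EC30 dose of BAM8-22 agonist; peak minus trough fluorescence over baseline measured at the second addition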
# Target sequence (Q96LB2 whole entry, looked up): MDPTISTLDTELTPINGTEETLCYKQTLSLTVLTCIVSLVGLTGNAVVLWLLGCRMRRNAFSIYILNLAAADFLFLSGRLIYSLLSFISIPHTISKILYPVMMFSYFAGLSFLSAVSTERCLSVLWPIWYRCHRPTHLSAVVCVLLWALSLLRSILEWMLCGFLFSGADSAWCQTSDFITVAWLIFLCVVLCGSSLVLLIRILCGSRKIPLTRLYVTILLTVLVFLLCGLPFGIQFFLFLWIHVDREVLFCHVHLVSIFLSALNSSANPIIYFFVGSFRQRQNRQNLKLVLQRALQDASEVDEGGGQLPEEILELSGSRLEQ
# MrgX1 ag: activates human MrgX1 receptor signaling; Q96LB2; MrgX1-HEK293 cells, Fluo-4 calcium fluorescence, agonist mode; hits give high values; B-score at 10 µM; hit rate 0.44% among 310,000;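 active = calcium response B-score plate-corrected fluorescence ratio at least 3 library SD, with starting fluorescence B-score inside 5 SD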
#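 Test system: HEK293 cells stably expressing human MrgX1 receptor; Input: fifteen thousand cells per well; Dosing: compound delivered in addition one of three; Schedule: overnight seeding, then 1 h dark dye loading; Technique: Fluo-4 NW calcium fluorescence; Measure: B-scored fluorescence response ratio; Controls: positive and negative controls per plate.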
# RGS4 act: potentiators or activators of RGS4; HEK293 M3R/inducible RGS4, carbachol calcium flux Fluo4; hits give low values; B-score at 10 µM; hit rate 0.92% among 310,000; AID 463111;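 active = B-score of the integrated calcium signal more than 4 SD below the library mean, with starting fluorescence not abnormally high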;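 also: negative B-score means reduced calcium response which marks RGS4 activation or potentiation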
#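 Assay system: Inducible-RGS4 HEK293 cells carrying M3 receptor | Schedule: Compound preincubation 20 min at room temperature before agonist | Signal: Kinetic calcium fluorescence imaging with Fluo4-AM dye, 2 µM | Read-out basis: B score from integrated fluorescence ratio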
# MrgX1 antagonist: human MrgX1 receptor antagonism, primary screen. MRGX1-HEK293 calcium flux, Fluo-4, BAM8-22 antagonism; hits give low values. B-score at 10 µM. hit rate 1.3% among 310,000. AID 588676;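 active = calcium-response B-score plate-corrected more than 3 library SD below zero, starting fluorescence within 5 deviations, no agonist response on first addition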;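 also: peak minus trough fluorescence over baseline after final BAM8-22 challenge near maximal dose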
# MrgX1 ant reconf: confirmation of human MrgX1 receptor antagonists; shares compounds with MrgX1 antagonist; MrgX1-HEK293, BAM8-22 calcium flux, Fluo-4; hits give low values; remaining BAM8-22 calcium response % of control (hits give low values), % at 10 µM; hit rate 19% among 2,300;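 active = remaining agonist calcium response no higher than 100% minus 3 SD of agonist-only control wells, with starting fluorescence near control levels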;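 also: agonist BAM8-22 given at a near maximal EC90 to ECmax level; peak minus minimum fluorescence divided by baseline after agonist addition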
# HEK293 Ca flux: MrgX1 antagonist counter-screen hit in parental HEK293 cells; Fluo-4 calcium fluorescence, FDSS; fluorescence ratio F(max-min)/F0 at 10 µM; hit rate 2% among 4,000; shares compounds with MrgX1 antagonist;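 active = duplicate-averaged calcium fluorescence ratio at least three times the standard deviation of buffer wells, a nonspecific response in parental cells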
# HEK293 Ca counter: MrgX1 allosteric activator counter-screen hit in parental HEK293 cells; fluorescence ratio F(max-min)/F0 at 10 µM; AID 624114; parental HEK293 calcium flux, Fluo-4 fluorescence ratio; hits give high values; shares compounds with MrgX1 antagonist; hit rate 0.4% among 4,000;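 active = calcium fluorescence ratio, averaged over duplicates, at least 3 SD of the buffer-well ratio, meaning a nonspecific response in receptor-free cells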;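 also: untransfected parental HEK293 lacking MrgX1 used as counterscreen for MrgX1 allosteric activators; fluorescence change taken during the second addition on a kinetic imager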
# HEK293 Ca cntr2: counter-screen for MrgX1 activators: effect in parental HEK293 cells; shares compounds with MrgX1 antagonist; Fluo-4 calcium fluorescence (FDSS); hits give high values; fluorescence ratio F(max-min)/F0 at 10 µM; hit rate 8.7% among 4,000; AID 624115;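 active = calcium fluorescence ratio at least three times the spread of buffer wells, meaning a non-specific response in parental cells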
# * marks the source's active call; other numbers are inactive results; i = inactive; / = no result given. This is a sample that favours compounds with a hit; in the whole collection about 3.5% have one here.
SMILES,RGS4 block,MrgX1 allo act,MrgX1 ag,RGS4 act,MrgX1 antagonist,MrgX1 ant reconf,HEK293 Ca flux,HEK293 Ca counter,HEK293 Ca cntr2
COc1cc(NS(=O)(=O)c2ccc3[nH]c(=O)[nH]c3c2)cc(OC)c1,i,i,i,i,i,/,/,/,/
CC(C)CNC(=O)c1cccc(NC(=O)Cc2ccc(Cl)cc2)c1,i,i,i,i,-5.5*,i,i,i,i
Cc1ccc2sc(NC(=O)CSc3nc(C)cc(C)c3C#N)nc2c1,i,i,i,i,-6.4*,i,i,i,i
CCOC(=O)c1cnc2nc(C(F)(F)F)[nH]n2c1=O,i,i,i,i,-5.5*,i,i,i,i
CC1CC(C)CN(C(=O)C2CCN(S(=O)(=O)c3ccc4c(c3)CC(C)N4C(=O)C3CC3)CC2)C1 (centres undefined),i,i,i,i,i,/,/,/,/
Cc1ccc(C)c(S(=O)(=O)N2CCN(C(=O)CSC(=S)N3CCCC3)CC2)c1,i,i,i,i,-5.3*,i,i,i,i
CC(C)(C)NS(=O)(=O)c1ccc(CCC(=O)Nc2ccc3c(c2)OCCO3)cc1,i,i,i,i,-4.7*,i,i,i,i
Cc1ccc(CN(C(=O)c2ccco2)C2CCS(=O)(=O)C2)cc1 (centres undefined),i,i,i,i,i,/,/,/,/
O=C(Nc1ccccc1N1CCOCC1)c1cc2ccccc2o1,i,i,i,i,i,/,/,/,/
COc1cccc(C(=O)Nc2cccc(-c3nnc(-c4ccco4)o3)c2)c1,i,i,i,i,-5.5*,60%*,i,i,i
O=C(CCCN1C(=O)/C(=C\c2cccs2)SC1=S)Nc1ccc(O)cc1C(=O)O,i,i,i,i,i,/,/,/,/
COc1ccc(NC2c3ccccc3C(=O)N2Cc2ccco2)cc1OC (centres undefined),i,i,i,i,-5.4*,i,i,i,i
COc1cccc(OCC(=O)Nc2cc(Cl)ccc2Oc2ccccc2)c1,i,i,i,i,i,/,/,/,/
CCOc1ccc(NC2=NCCC(=O)N2Cc2cccs2)cc1,i,i,i,i,i,/,/,/,/
Cc1ccc(C(=O)N2CCN(c3ccccc3)CC2)cc1C,i,i,i,i,i,/,/,/,/
Brc1ccc(C2=Nn3c(nnc3-c3cccnc3)SC2)s1,i,i,i,i,i,/,/,/,/
CC(=O)NCCc1ccc(S(=O)(=O)NC2OC(=O)c3ccccc32)cc1 (centres undefined),i,i,i,i,-4.8*,i,i,i,i
CSc1cccc(-c2nnc(NC(=O)c3cccc(N4C(=O)CCC4=O)c3)o2)c1,i,i,i,i,-4.5*,i,i,i,i
C=CCn1c(C)nnc1SCC(=O)Nc1oc(C)c2c(C)n[nH]c(=O)c12,i,i,i,i,-5.3*,i,i,i,i
CNc1nc(-c2ccccc2)nnc1C(F)(F)F,i,i,i,i,i,/,/,/,/
N#CC1=C(SCC(=O)NCc2ccccc2)NC(=O)CC1c1ccco1 (centres undefined),i,i,i,i,i,/,/,/,/
O=C(NS(=O)(=O)c1ccccc1)c1ccccc1,i,i,i,i,i,/,/,/,/
Cc1ccc(NC(=O)C2CCCC2)cc1Cl,i,i,i,i,i,/,/,/,/
CN1CCN(C2CCCCCC2)CC1,i,i,i,i,-5.3*,i,i,i,i
Cn1c(=O)c2c(ncn2CCOc2ccc(Br)cc2)n(C)c1=O,i,i,i,i,i,/,/,/,/
SMILES,RGS4 block,MrgX1 allo act,MrgX1 ag,RGS4 act,MrgX1 antagonist,MrgX1 ant reconf,HEK293 Ca flux,HEK293 Ca counter,HEK293 Ca cntr2
CC(C)NC(=O)CCCC(=O)NC(C)C,i,i,i,i,i,/,/,/,/
CC1CCN(C(=O)C2CCN(S(=O)(=O)c3cccs3)CC2)CC1,i,i,i,i,i,/,/,/,/
O=C(CCNC(=O)c1ccc(Cl)cc1)NCc1cccc(C(F)(F)F)c1,i,i,i,i,-10*,i,i,i,i
Nc1nc(-c2ccccc2)nn1C(=O)Cc1ccccc1,i,i,i,i,i,/,/,/,/
CS(=O)(=O)c1ncc(Cl)c(C(=O)Nc2ccc(OC(F)F)cc2)n1,i,i,i,i,-4.9*,i,i,i,i
CCOC(=O)C1=NN(C(=O)c2ccco2)C2(CC2)C1,i,i,i,i,i,/,/,/,/
NS(=O)(=O)c1ccc(CCNC(=S)NC2CCCCC2)cc1,i,i,i,i,i,/,/,/,/
CCC[C@H]1COCCS(=O)(=O)N1Cc1ccccc1F,i,i,i,i,i,/,/,/,/
COc1ccccc1NC(=O)c1ccc2nc(C)c(C)nc2c1,i,i,i,i,-8.1*,i,i,i,i
O=C(CN1CCN(Cc2ccccc2Cl)C1=O)NC1CCCCCCC1,i,i,i,i,i,/,/,/,/
Nc1ncc2c(n1)-c1ccccc1CC2,i,i,i,i,-4.8*,i,i,i,i
CC(Oc1ccc(-c2ccccc2)c(F)c1)c1ccn(S(=O)(=O)c2ccc(F)cc2)n1 (centres undefined),i,i,i,i,i,/,/,/,/
COc1cc(C=Nc2ccccc2C(=O)Nc2ccccc2)cc(OC)c1OC,i,i,i,i,-5.5*,i,i,i,i
CN1C(C)(C)CCCC1(C)C,/,i,i,/,-7*,77%*,i,i,i
COc1ccc2nc(NC(=O)C3CCN(S(=O)(=O)c4cccnc4)CC3)sc2c1,i,i,i,i,i,/,/,/,/
Cc1ccccc1/C=N\NC(=O)c1ccc(Cn2cccn2)o1,i,i,i,i,i,/,/,/,/
CCOc1ccc(S(=O)(=O)Nc2cc(Cl)ccc2O)cc1,i,i,i,i,-4.6*,85%*,i,i,i
